According to ChEMBL document CHEMBL2384906, “Biological activity, design, synthesis and structure activity relationship of some novel derivatives of curcumin containing sulfonamides” (Eur J Med Chem, 2013):
Converted amounts (≈) assume the structure as drawn. The source made the active and inactive calls. No cut-off for these calls is given here.

Key:
HepG2 = assay: Cytotoxicity against human HepG2 cells after 24 hrs by MTT assay; assay type: functional, cell-based
In short: (§1)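 The MTT assay seeded 5 × 10⁴ cells per well and grew them 24 h in RPMI 1640 with compound at 2.5–200 µM. Medium without cells was the blank and adriamycin the positive control. MTT was added for 4 h at 37 °C, formazan was solubilised, and absorbance was read at 570 nm. IC50 is the concentration that cuts viability 50% against untreated cells.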

Salmonella typhi [1] = assay: Antimicrobial activity against Salmonella typhi ATCC 23564 assessed as diameter of inhibition zone at 80 uM after 24 hrs by Kirby -Baur disc diffusion method; assay type: functional, Salmonella enterica subsp. enterica serovar Typhi; conditions: Salmonella enterica, ATCC 23564, 24 h; read-out: DIZ
Trichoderma viride [2] = assay: Antifungal activity against Trichoderma viride MTCC 1107 assessed as zone of inhibition at 40 uM after 48 hrs by disc diffusion method; assay type: functional; conditions: MTCC 1107, 48 h, read-out: IZ
In short: (§2)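 Spores from 4-day potato dextrose agar cultures, suspended in sterile water at 1.5 × 10⁵ CFU/mL. 0.2 mL was spread on potato dextrose agar. 5 mm filter-paper discs soaked with test compound were laid on the lawn. Incubation was 48 h at 28 °C, then the inhibition zone was measured in mm. Fluconazole was the positive control and acetone the negative control.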

Curvularia lunata [3] = assay: Antifungal activity against Curvularia lunata MTCC 581 assessed as zone of inhibition at 20 uM after 48 hrs by disc diffusion method; assay type: functional; in short: as §2
Salmonella typhi [4] = assay: Antimicrobial activity against Salmonella typhi ATCC 23564 assessed as diameter of inhibition zone at 20 uM after 24 hrs by Kirby -Baur disc diffusion method; assay type: functional; conditions: Salmonella enterica subsp. enterica serovar Typhi
Staphylococcus aureus [5] = assay: Antimicrobial activity against Staphylococcus aureus ATCC 11632 assessed as diameter of inhibition zone at 80 uM after 24 hrs by Kirby -Baur disc diffusion method; assay type: functional
In short: (§3)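 Kirby-Bauer disc diffusion was used. Acetone stocks (160 µM) were serially doubled down to 80, 40 and 20 µM. 4 µL of each went onto 5 mm sterile paper discs, which were dried 30 min at 50 °C. Inoculum was 1.5 × 10⁸ CFU/mL diluted to 3 × 10² CFU/mL, and 50 µL was spread on Mueller-Hinton agar. After 24 h at 37 °C the inhibition-zone diameter was measured. Ciprofloxacin served as positive control.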

Trichoderma viride [6] = assay: Antifungal activity against Trichoderma viride MTCC 1107 assessed as zone of inhibition at 20 uM after 48 hrs by disc diffusion method; assay type: functional; in short: as §2
Aspergillus flavus [7] = assay: Antifungal activity against Aspergillus flavus MTCC 1021 after 48 hrs; assay type: functional
Escherichia coli [8] = assay: Antimicrobial activity against Escherichia coli ATCC 35218 assessed as diameter of inhibition zone at 20 uM after 24 hrs by Kirby -Baur disc diffusion method; assay type: functional; in short: as §3
Escherichia coli [9] = assay: Antimicrobial activity against Escherichia coli ATCC 35218 assessed as diameter of inhibition zone at 40 uM after 24 hrs by Kirby -Baur disc diffusion method; assay type: functional; in short: as §3
Staphylococcus aureus [10] = assay: Antimicrobial activity against Staphylococcus aureus ATCC 11632 after 24 hrs by broth micro serial dilution method; assay type: functional
In short: (§4)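 This was broth microdilution in autoclaved Mueller-Hinton broth. 150 µL of compound per well was serially diluted […], and 50 µL of test organism was added. Plates were incubated 24 h at 37 °C and optical density was read.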

Bacillus cereus [11] = assay: Antimicrobial activity against Bacillus cereus MTCC 7350 after 24 hrs by broth micro serial dilution method; assay type: functional; in short: as §4
Bacillus cereus [12] = assay: Antimicrobial activity against Bacillus cereus MTCC 7350 assessed as diameter of inhibition zone at 80 uM after 24 hrs by Kirby -Baur disc diffusion method; assay type: functional; in short: as §3
Mus musculus = assay: Antiinflammatory activity in mouse assessed as inhibition of carrageenan-induced increase in paw volume at 200 mg/kg administered 1 hr prior to carrageenan challenge measured after 3 hrs relative to control; assay type: functional
In short: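 Mice were fasted 2 h and placed in groups of five. Controls received saline i.p. Phenylbutazone was given at 100 mg/kg i.p., curcumin at 200 mg/kg i.p., and derivatives at 200 mg/kg. After 1 h, 0.1 mL of 1% carrageenan in saline was injected subplantar into the right hind paw. Paw volume was followed by plethysmometer for 3 h, and % inhibition was calculated as (Vc − Vt)/Vc × 100.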

Pseudomonas aeruginosa [13] = assay: Antimicrobial activity against Pseudomonas aeruginosa ATCC 15499 after 24 hrs by broth micro serial dilution method; assay type: functional; conditions: ATCC 15499, 24 h; in short: as §4
Aspergillus niger [14] = assay: Antifungal activity against Aspergillus niger MTCC 1108 assessed as zone of inhibition at 80 uM after 48 hrs by disc diffusion method; assay type: functional; in short: as §2
Trichoderma viride [15] = assay: Antifungal activity against Trichoderma viride MTCC 1107 assessed as zone of inhibition at 80 uM after 48 hrs by disc diffusion method; assay type: functional; conditions: MTCC 1107, 48 h, read-out: IZ; in short: as §2
HCT-116 = assay: Cytotoxicity against human HCT116 cells after 24 hrs by MTT assay; assay type: functional, cell-based; in short: as §1
Aspergillus flavus [16] = assay: Antifungal activity against Aspergillus flavus MTCC 1021 assessed as zone of inhibition at 80 uM after 48 hrs by disc diffusion method; assay type: functional; in short: as §2
HeLa = assay: Cytotoxicity against human HeLa cells after 24 hrs by MTT assay; assay type: functional, cell-based; in short: as §1
Escherichia coli [17] = assay: Antimicrobial activity against Escherichia coli ATCC 35218 after 24 hrs by broth micro serial dilution method; assay type: functional; conditions: ATCC 35218, 24 h; in short: as §4
Escherichia coli [18] = assay: Antimicrobial activity against Escherichia coli ATCC 35218 assessed as diameter of inhibition zone at 80 uM after 24 hrs by Kirby -Baur disc diffusion method; assay type: functional; conditions: ATCC 35218, 24 h, read-out: DIZ; in short: as §3
Curvularia lunata [19] = assay: Antifungal activity against Curvularia lunata MTCC 581 after 48 hrs; assay type: functional; conditions: MTCC 581, 48 h
Pseudomonas aeruginosa [20] = assay: Antimicrobial activity against Pseudomonas aeruginosa ATCC 15499 assessed as diameter of inhibition zone at 80 uM after 24 hrs by Kirby -Baur disc diffusion method; assay type: functional; in short: as §3
Salmonella typhi [21] = assay: Antimicrobial activity against Salmonella typhi ATCC 23564 assessed as diameter of inhibition zone at 40 uM after 24 hrs by Kirby -Baur disc diffusion method; assay type: functional, Salmonella enterica subsp. enterica serovar Typhi; conditions: for zone of inhibition at 40 µM: Salmonella enterica, ATCC 23564, 24 h, read-out: DIZ
Trichoderma viride [22] = assay: Antifungal activity against Trichoderma viride MTCC 1107 after 48 hrs; assay type: functional; conditions: MTCC 1107, 48 h
QG-56 = assay: Cytotoxicity against human QG56 cells after 24 hrs by MTT assay; assay type: functional, cell-based; in short: as §1
Curvularia lunata [23] = assay: Antifungal activity against Curvularia lunata MTCC 581 assessed as zone of inhibition at 40 uM after 48 hrs by disc diffusion method; assay type: functional; conditions: MTCC 581, 48 h, read-out: IZ; in short: as §2
Salmonella typhi [24] = assay: Antimicrobial activity against Salmonella typhi ATCC 23564 after 24 hrs by broth micro serial dilution method; assay type: functional, Salmonella enterica subsp. enterica serovar Typhi; conditions: Salmonella enterica, ATCC 23564, 24 h
Curvularia lunata [25] = assay: Antifungal activity against Curvularia lunata MTCC 581 assessed as zone of inhibition at 80 uM after 48 hrs by disc diffusion method; assay type: functional; conditions: MTCC 581, 48 h, read-out: IZ; in short: as §2
Aspergillus niger [26] = assay: Antifungal activity against Aspergillus niger MTCC 1108 after 48 hrs; assay type: functional
Staphylococcus aureus [27] = assay: Antimicrobial activity against Staphylococcus aureus ATCC 11632 assessed as diameter of inhibition zone at 20 uM after 24 hrs by Kirby -Baur disc diffusion method; assay type: functional; in short: as §3
Staphylococcus aureus [28] = assay: Antimicrobial activity against Staphylococcus aureus ATCC 11632 assessed as diameter of inhibition zone at 40 uM after 24 hrs by Kirby -Baur disc diffusion method; assay type: functional; in short: as §3
Pseudomonas aeruginosa [29] = assay: Antimicrobial activity against Pseudomonas aeruginosa ATCC 15499 assessed as diameter of inhibition zone at 40 uM after 24 hrs by Kirby -Baur disc diffusion method; assay type: functional; conditions: ATCC 15499, 24 h, read-out: DIZ; in short: as §3
Pseudomonas aeruginosa [30] = assay: Antimicrobial activity against Pseudomonas aeruginosa ATCC 15499 assessed as diameter of inhibition zone at 20 uM after 24 hrs by Kirby -Baur disc diffusion method; assay type: functional; in short: as §3
[31] = ATCC 35218, 24 h, read-out: DIZ

Structure (SMILES) | IC50 (HepG2) | zone of inhibition at 80 µM (Salmonella typhi [1]) | zone of inhibition at 40 µM (Trichoderma viride [2]) | diameter of the inhibition zone (DIZ) (Salmonella typhi [4]) | MIC (Bacillus cereus [11]) | diameter of the inhibition zone (DIZ) (Bacillus cereus [12]) | inhibition in vivo at 200 mg/kg (Mus musculus) | MIC (Pseudomonas aeruginosa [13]) | inhibition zone (IZ) (Aspergillus niger [14]) | zone of inhibition at 80 µM (Trichoderma viride [15]) | IC50 (HCT-116) | inhibition zone (IZ) (Aspergillus flavus [16]) | IC50 (HeLa) | MIC (Escherichia coli [17]) | zone of inhibition at 80 µM (Escherichia coli [18]) | MIC (Curvularia lunata [19]) | MIC (Trichoderma viride [22]) | IC50 (QG-56) | zone of inhibition at 40 µM (Curvularia lunata [23]) | MIC (Salmonella typhi [24]) | also measured
COc1cc(/C=C/c2noc(/C=C/c3ccc(O)c(OC)c3)c2/N=N/c2ccc(S(=O)(=O)Nc3ccccn3)cc2)ccc1O | Not Active | 15 mm | 10 mm | inactive | inactive | inactive | 27.4% | > 80 µM | inactive | 12 mm | Not Active | inactive | Not Active | > 80 µM | 10 mm | > 80 µM | 80 µM (≈ 50.1 µg/mL) | Not Active | 10 mm | 80 µM (≈ 50.1 µg/mL) | inhibition zone (IZ) (Curvularia lunata [3]): inactive; diameter of the inhibition zone (DIZ) (Staphylococcus aureus [5]): inactive; inhibition zone (IZ) (Trichoderma viride [6]): inactive; MIC (Aspergillus flavus [7]; MTCC 1021, 48 h): > 80 µM; diameter of the inhibition zone (DIZ) (Escherichia coli [8]): inactive; diameter of the inhibition zone (DIZ) (Escherichia coli [9]): inactive; MIC (Staphylococcus aureus [10]): inactive; diameter of the inhibition zone (DIZ) (Pseudomonas aeruginosa [20]): inactive; zone of inhibition at 40 µM (Salmonella typhi [21]): 9 mm; zone of inhibition at 80 µM (Curvularia lunata [25]): 12 mm; MIC (Aspergillus niger [26]): inactive
COc1cc(/C=C/c2nn(-c3ccccc3)c(/C=C/c3ccc(O)c(OC)c3)c2/N=N/c2ccc(S(=O)(=O)Nc3ccccn3)cc2)ccc1O | Not Active | 9 mm | 13 mm | inactive | inactive | inactive | 20.9% | > 80 µM | inactive | 17 mm | Not Active | inactive | 50 µM | > 80 µM | 10 mm | 40 µM (≈ 28 µg/mL) | 40 µM (≈ 28 µg/mL) | 100 µM | 13 mm | > 80 µM | zone of inhibition at 20 µM (Curvularia lunata [3]; MTCC 581, 48 h, read-out: IZ): 10 mm; diameter of the inhibition zone (DIZ) (Staphylococcus aureus [5]): inactive; zone of inhibition at 20 µM (Trichoderma viride [6]; MTCC 1107, 48 h, read-out: IZ): 10 mm; MIC (Aspergillus flavus [7]): inactive; zone of inhibition at 20 µM (Escherichia coli [8]; [31]): 7 mm; zone of inhibition at 40 µM (Escherichia coli [9]; [31]): 9 mm; MIC (Staphylococcus aureus [10]): inactive; diameter of the inhibition zone (DIZ) (Pseudomonas aeruginosa [20]): inactive; diameter of the inhibition zone (DIZ) (Salmonella typhi [21]; Salmonella enterica subsp. enterica serovar Typhi): inactive; zone of inhibition at 80 µM (Curvularia lunata [25]): 17 mm; MIC (Aspergillus niger [26]): inactive
COc1ccc(NS(=O)(=O)c2ccc(/N=N/c3c(/C=C/c4ccc(O)c(OC)c4)noc3/C=C/c3ccc(O)c(OC)c3)cc2)nn1 | Not Active | 14 mm | 9 mm | inactive | inactive | inactive | 48.3% | 80 µM (≈ 52.5 µg/mL) | inactive | 11 mm | Not Active | inactive | Not Active | > 80 µM | 11 mm | > 80 µM | > 80 µM | Not Active | 9 mm | 80 µM (≈ 52.5 µg/mL) | inhibition zone (IZ) (Curvularia lunata [3]): inactive; zone of inhibition at 80 µM (Staphylococcus aureus [5]; ATCC 11632, 24 h, read-out: DIZ): 10 mm; inhibition zone (IZ) (Trichoderma viride [6]): inactive; MIC (Aspergillus flavus [7]; MTCC 1021, 48 h): > 80 µM; diameter of the inhibition zone (DIZ) (Escherichia coli [8]): inactive; diameter of the inhibition zone (DIZ) (Escherichia coli [9]): inactive; MIC (Staphylococcus aureus [10]; ATCC 11632, 24 h): > 80 µM; diameter of the inhibition zone (DIZ) (Staphylococcus aureus [27]): inactive; diameter of the inhibition zone (DIZ) (Staphylococcus aureus [28]): inactive; zone of inhibition at 80 µM (Pseudomonas aeruginosa [20]; ATCC 15499, 24 h, read-out: DIZ): 13 mm; zone of inhibition at 40 µM (Pseudomonas aeruginosa [29]): 9 mm; zone of inhibition at 40 µM (Salmonella typhi [21]): 9 mm; diameter of the inhibition zone (DIZ) (Pseudomonas aeruginosa [30]): inactive; zone of inhibition at 80 µM (Curvularia lunata [25]): 11 mm; MIC (Aspergillus niger [26]; MTCC 1108, 48 h): > 80 µM
